Assay results as given in ChEMBL document CHEMBL4118097, “Selective Inhibitors of Dual Leucine Zipper Kinase (DLK, MAP3K12) with Activity in a Model of Alzheimer's Disease” (J Med Chem, 2017).

What was measured:
[1] = target: Rho-associated protein kinase 1 (Homo sapiens) (UniProt Q13464); assay: Inhibition of recombinant N-terminal GST-tagged human ROCK1 catalytic domain (1 to 535 residues) expressed in baculovirus expression system at 1 uM by FRET assay relative to control
Summary of the method: (§1)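 Single-concentration screen at 1 μM in Life Technologies SelectScreen, across a 220-kinase panel. Z′-LYTE format measures phosphorylation of a labeled peptide by FRET. Results are reported as percent inhibition.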

[2] = target: G protein-coupled receptor kinase 5 (Homo sapiens) (UniProt P34947); assay: Inhibition of recombinant full length GST-tagged human GRK5 expressed in baculovirus expression system at 1 uM by FRET relative to control; summary of the method: as §1
[3] = target: Casein kinase II subunit alpha (Homo sapiens) (UniProt P68400); assay: Inhibition of CK2alpha1 (unknown origin) at 1 uM by FRET assay relative to control
[4] = target: G protein-coupled receptor kinase 3 (Homo sapiens) (UniProt P35626); assay: Inhibition of recombinant full length GST-tagged human GRK3 expressed in baculovirus expression system at 1 uM by FRET relative to control; summary of the method: as §1
[5] = target: Angiopoietin-1 receptor (Homo sapiens) (UniProt Q02763); assay: Inhibition of recombinant GST-tagged human Tie2 cytoplasmic domain (817 to 1101 residues) expressed in baculovirus expression system at 1 uM by FRET assay relative to control
Summary of the method: (§2)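 Single-point screen at 1 μM compound in a 220-kinase panel run by Life Technologies (SelectScreen). Z′-LYTE format: phosphorylation of a labeled peptide substrate read by FRET. Values are reported as percent inhibition.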

[6] = target: Mitogen-activated protein kinase kinase kinase kinase 5 (Homo sapiens) (UniProt Q9Y4K4); assay: Inhibition of recombinant full length His-tagged human KHS1 expressed in baculovirus expression system at 1 uM by FRET assay relative to control
[7] = target: Cyclin-dependent kinase 1/cyclin B1 (Homo sapiens) (UniProt P06493+P14635); assay: Inhibition of recombinant full length His-tagged human CDK1/CyclinB expressed in baculovirus expression system at 1 uM by FRET assay relative to control
Sequence of Cyclin-dependent kinase 1/cyclin B1 (Homo sapiens) (P06493 whole entry, looked up, the tested form may be a part): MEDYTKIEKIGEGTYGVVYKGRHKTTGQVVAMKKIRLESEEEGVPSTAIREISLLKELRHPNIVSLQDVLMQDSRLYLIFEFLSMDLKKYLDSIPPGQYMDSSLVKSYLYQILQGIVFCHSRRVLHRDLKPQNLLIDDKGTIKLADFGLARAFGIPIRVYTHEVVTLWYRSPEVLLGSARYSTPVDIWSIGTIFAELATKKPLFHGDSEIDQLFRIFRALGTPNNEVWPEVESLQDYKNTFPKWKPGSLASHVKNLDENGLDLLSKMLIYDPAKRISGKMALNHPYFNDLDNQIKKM
Sequence of Cyclin-dependent kinase 1/cyclin B1 (Homo sapiens) (P14635 whole entry, looked up, the tested form may be a part): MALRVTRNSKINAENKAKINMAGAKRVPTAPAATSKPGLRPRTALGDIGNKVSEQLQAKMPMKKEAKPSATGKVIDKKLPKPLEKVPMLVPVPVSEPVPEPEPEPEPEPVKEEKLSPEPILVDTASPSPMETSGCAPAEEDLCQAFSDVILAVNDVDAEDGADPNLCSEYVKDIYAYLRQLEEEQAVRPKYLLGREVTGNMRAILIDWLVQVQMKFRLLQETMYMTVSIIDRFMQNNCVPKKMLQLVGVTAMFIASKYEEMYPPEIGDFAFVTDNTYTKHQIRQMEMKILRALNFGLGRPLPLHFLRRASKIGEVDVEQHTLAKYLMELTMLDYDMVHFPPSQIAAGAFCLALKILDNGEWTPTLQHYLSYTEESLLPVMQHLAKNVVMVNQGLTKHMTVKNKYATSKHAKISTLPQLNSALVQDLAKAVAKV

[8] = target: Tyrosine-protein kinase TXK (Homo sapiens) (UniProt P42681); assay: Inhibition of recombinant N-terminal GST-tagged human TXK (260 to 527 residues) expressed in baculovirus expression system at 1 uM by FRET assay relative to control; summary of the method: as §1
Sequence of Tyrosine-protein kinase TXK (Homo sapiens) (P42681 whole entry, the tested form may be a part): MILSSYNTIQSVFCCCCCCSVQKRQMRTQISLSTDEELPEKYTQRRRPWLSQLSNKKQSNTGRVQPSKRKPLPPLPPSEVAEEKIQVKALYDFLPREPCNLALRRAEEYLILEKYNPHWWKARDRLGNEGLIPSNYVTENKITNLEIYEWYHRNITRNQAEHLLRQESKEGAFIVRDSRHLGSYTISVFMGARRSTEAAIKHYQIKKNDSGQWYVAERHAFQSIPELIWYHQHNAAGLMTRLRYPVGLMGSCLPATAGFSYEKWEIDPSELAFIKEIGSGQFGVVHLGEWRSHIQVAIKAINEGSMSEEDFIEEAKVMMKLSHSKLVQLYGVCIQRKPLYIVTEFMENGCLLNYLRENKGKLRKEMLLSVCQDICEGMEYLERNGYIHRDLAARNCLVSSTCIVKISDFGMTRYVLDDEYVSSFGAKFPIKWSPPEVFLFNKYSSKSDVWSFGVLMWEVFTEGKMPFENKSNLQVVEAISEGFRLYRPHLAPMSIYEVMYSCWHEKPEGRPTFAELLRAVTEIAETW

[9] = target: GABA-A receptor; alpha-1/beta-2/gamma-2 (Homo sapiens) (UniProt P14867+P47870+P18507); assay: Binding affinity to GABA-A alpha1beta2gamma2 receptor (unknown origin) at 10 uM relative to control; format: protein-complex assay
Summary of the method: (§3)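 Broad radioligand-binding and enzyme screening panel covering 42 targets (biogenic amine and neuropeptide receptors, ion channels, neurotransmitter transporters, acetylcholinesterase). Single test concentration of 10 μM. Results expressed as binding relative to control, with a hit defined as >50% of control.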

[10] = target: Substance-P receptor (Homo sapiens) (UniProt P25103); assay: Binding affinity to recombinant human NK1 receptor at 10 uM relative to control; summary of the method: as §3
[11] = target: Epidermal growth factor receptor (Homo sapiens) (UniProt P00533); assay: Inhibition of recombinant GST-tagged human EGFR cytoplasmic domain (668 to 1210 residues) expressed in baculovirus expression system at 1 uM by FRET assay relative to control
Summary of the method: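 Part of a 220-kinase panel run at a single concentration of 1 μM. Z′-LYTE format: phosphorylation of a labelled peptide read by FRET. Values reported as percent inhibition.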

[12] = target: Serine/threonine-protein kinase 24 (Homo sapiens) (UniProt Q9Y6E0); assay: Inhibition of recombinant full length GST-tagged human MST3 expressed in baculovirus at 1 uM by FRET assay relative to control; summary of the method: as §1
[13] = target: MAP/microtubule affinity-regulating kinase 3 (Homo sapiens) (UniProt P27448); assay: Inhibition of recombinant full length GST-tagged human MARK3 expressed in baculovirus expression system at 1 uM by FRET assay relative to control; summary of the method: as §1
[14] = target: Ribosomal protein S6 kinase alpha-5 (Homo sapiens) (UniProt O75582); assay: Inhibition of recombinant full length GST-tagged human MSK1 expressed in baculovirus at 1 uM by FRET assay relative to control; summary of the method: as §1
[15] = target: Insulin-like growth factor 1 receptor (Homo sapiens) (UniProt P08069); assay: Inhibition of recombinant His-tagged human IGF1R cytoplasmic domain (960 to 1397 residues) expressed in baculovirus expression system at 1 uM by FRET relative to control; summary of the method: as §2
[16] = target: Dual specificity protein kinase CLK3 (Homo sapiens) (UniProt P49761); assay: Inhibition of full length recombinant GST-tagged human CLK3 expressed in baculovirus expression system at 1 uM by FRET assay relative to control
[17] = target: Platelet-derived growth factor receptor alpha (Homo sapiens) (UniProt P16234); assay: Inhibition of recombinant GST-tagged human PDGFRalpha cytoplasmic domain expressed in baculovirus expression system at 1 uM by FRET assay relative to control; summary of the method: as §2
[18] = species on record: Homo sapiens; assay: Binding affinity to sodium channel site 2 (unknown origin) receptor at 10 uM relative to control; summary of the method: as §3
[19] = target: Fibroblast growth factor receptor 4 (Homo sapiens) (UniProt P22455); assay: Inhibition of recombinant His-tagged human FGFR4 cytoplasmic domain expressed in baculovirus expression system at 1 uM by FRET assay relative to control; summary of the method: as §2
[20] = target: RAC-beta serine/threonine-protein kinase (Homo sapiens) (UniProt P31751); assay: Inhibition of recombinant full length His-tagged human AKT2 expressed in baculovirus expression system at 1 uM by FRET assay relative to control
Sequence of RAC-beta serine/threonine-protein kinase (Homo sapiens) (P31751 whole entry): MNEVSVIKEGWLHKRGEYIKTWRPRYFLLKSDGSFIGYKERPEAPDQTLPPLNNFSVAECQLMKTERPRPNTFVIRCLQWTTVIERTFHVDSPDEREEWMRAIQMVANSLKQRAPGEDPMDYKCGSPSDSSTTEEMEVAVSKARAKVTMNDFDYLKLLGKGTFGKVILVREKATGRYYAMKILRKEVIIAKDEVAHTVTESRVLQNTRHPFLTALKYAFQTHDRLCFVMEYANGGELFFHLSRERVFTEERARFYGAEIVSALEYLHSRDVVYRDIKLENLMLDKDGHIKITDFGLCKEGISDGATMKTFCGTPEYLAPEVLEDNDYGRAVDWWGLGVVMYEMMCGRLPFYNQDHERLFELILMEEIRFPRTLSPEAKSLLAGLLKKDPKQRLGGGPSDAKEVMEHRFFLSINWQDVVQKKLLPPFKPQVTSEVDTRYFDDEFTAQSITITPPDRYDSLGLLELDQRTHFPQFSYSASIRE

[21] = target: Mitogen-activated protein kinase 12 (Homo sapiens) (UniProt P53778); assay: Inhibition of recombinant full length His-tagged human p38gamma expressed in baculovirus expression system at 1 uM by FRET assay relative to control
[22] = species on record: Homo sapiens; assay: Binding affinity to L-type calcium channel verapamil/phenylalkylamine binding site (unknown origin) receptor at 10 uM relative to control; summary of the method: as §3
[23] = target: Mitogen-activated protein kinase 10 (Homo sapiens, UniProt P53779); assay: Inhibition of recombinant full length GST-tagged human JNK3 expressed in baculovirus expression system at 1 uM by FRET assay relative to control; summary of the method: as §1
[24] = target: Insulin receptor (Homo sapiens) (UniProt P06213); assay: Inhibition of recombinant His-tagged human InsR (1011 to 1382 residues) expressed in baculovirus expression system at 1 uM by FRET relative to control; summary of the method: as §2
[25] = target: LIM domain kinase 1 (Homo sapiens) (UniProt P53667); assay: Inhibition of recombinant His-tagged human LIMK1 catalytic domain (285 to 638 residues) expressed in baculovirus expression system at 1 uM by FRET assay relative to control; summary of the method: as §2
[26] = target: Myosin light chain kinase, smooth muscle (Homo sapiens) (UniProt Q15746); assay: Inhibition of recombinant human full length N-terminal GST-tagged smMLCK catalytic domain expressed in baculovirus expression system at 1 uM by FRET assay relative to control
Sequence of Myosin light chain kinase, smooth muscle (Homo sapiens) (Q15746 whole entry, the tested form may be a part): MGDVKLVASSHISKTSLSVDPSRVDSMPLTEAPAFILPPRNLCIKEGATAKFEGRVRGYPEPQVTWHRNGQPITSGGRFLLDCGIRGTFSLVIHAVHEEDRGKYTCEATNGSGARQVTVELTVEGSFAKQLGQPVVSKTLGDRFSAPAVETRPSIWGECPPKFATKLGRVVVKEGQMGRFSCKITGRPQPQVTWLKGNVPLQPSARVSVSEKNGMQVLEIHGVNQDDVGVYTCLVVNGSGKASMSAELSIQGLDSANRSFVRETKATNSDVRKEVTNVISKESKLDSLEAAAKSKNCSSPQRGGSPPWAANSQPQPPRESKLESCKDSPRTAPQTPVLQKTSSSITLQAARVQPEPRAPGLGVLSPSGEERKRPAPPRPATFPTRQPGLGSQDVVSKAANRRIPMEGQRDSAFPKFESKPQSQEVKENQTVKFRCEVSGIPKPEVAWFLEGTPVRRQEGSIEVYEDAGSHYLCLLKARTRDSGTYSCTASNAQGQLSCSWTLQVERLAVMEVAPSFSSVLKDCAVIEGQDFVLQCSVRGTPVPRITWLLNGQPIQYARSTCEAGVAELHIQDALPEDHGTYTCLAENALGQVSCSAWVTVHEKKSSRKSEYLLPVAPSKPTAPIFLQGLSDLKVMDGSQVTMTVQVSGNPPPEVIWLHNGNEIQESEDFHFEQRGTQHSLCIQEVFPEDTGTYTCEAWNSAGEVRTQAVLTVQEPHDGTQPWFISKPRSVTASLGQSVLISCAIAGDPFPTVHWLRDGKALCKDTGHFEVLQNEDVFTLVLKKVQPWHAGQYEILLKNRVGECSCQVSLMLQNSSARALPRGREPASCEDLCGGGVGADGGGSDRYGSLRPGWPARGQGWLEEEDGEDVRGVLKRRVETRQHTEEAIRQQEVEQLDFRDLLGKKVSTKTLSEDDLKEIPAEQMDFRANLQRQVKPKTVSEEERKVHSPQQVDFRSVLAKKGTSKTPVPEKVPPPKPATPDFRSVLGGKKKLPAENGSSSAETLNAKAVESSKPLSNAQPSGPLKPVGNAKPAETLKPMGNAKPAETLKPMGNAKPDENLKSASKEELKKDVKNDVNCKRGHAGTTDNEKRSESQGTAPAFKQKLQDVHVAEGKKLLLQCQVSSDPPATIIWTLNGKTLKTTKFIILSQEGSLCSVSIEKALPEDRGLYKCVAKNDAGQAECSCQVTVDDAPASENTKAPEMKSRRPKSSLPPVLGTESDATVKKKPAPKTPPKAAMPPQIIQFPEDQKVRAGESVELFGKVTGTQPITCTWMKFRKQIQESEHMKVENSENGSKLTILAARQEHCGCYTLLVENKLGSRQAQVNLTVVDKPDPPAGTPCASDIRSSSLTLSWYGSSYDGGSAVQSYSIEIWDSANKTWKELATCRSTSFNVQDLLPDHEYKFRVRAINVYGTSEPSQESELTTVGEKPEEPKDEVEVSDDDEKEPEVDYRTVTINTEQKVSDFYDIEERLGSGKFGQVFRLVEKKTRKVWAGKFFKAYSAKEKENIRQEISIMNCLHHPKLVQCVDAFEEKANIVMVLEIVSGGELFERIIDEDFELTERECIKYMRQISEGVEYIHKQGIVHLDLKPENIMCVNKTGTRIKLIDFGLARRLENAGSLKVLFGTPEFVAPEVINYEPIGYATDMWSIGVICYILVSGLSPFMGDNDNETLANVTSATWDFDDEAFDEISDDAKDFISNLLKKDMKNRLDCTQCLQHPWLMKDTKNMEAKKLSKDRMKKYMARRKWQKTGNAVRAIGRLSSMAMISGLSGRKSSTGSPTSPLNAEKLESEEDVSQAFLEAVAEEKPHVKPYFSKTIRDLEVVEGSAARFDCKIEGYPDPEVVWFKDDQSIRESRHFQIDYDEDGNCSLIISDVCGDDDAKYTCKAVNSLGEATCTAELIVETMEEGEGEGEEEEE

[27] = target: Mitogen-activated protein kinase 1 (Homo sapiens) (UniProt P28482); assay: Inhibition of recombinant GST-tagged human ERK2 expressed in Escherichia coli at 1 uM by FRET assay relative to control; summary of the method: as §2

Sequence of Rho-associated protein kinase 1 (Homo sapiens) (Q13464 2-1354 limits assumed): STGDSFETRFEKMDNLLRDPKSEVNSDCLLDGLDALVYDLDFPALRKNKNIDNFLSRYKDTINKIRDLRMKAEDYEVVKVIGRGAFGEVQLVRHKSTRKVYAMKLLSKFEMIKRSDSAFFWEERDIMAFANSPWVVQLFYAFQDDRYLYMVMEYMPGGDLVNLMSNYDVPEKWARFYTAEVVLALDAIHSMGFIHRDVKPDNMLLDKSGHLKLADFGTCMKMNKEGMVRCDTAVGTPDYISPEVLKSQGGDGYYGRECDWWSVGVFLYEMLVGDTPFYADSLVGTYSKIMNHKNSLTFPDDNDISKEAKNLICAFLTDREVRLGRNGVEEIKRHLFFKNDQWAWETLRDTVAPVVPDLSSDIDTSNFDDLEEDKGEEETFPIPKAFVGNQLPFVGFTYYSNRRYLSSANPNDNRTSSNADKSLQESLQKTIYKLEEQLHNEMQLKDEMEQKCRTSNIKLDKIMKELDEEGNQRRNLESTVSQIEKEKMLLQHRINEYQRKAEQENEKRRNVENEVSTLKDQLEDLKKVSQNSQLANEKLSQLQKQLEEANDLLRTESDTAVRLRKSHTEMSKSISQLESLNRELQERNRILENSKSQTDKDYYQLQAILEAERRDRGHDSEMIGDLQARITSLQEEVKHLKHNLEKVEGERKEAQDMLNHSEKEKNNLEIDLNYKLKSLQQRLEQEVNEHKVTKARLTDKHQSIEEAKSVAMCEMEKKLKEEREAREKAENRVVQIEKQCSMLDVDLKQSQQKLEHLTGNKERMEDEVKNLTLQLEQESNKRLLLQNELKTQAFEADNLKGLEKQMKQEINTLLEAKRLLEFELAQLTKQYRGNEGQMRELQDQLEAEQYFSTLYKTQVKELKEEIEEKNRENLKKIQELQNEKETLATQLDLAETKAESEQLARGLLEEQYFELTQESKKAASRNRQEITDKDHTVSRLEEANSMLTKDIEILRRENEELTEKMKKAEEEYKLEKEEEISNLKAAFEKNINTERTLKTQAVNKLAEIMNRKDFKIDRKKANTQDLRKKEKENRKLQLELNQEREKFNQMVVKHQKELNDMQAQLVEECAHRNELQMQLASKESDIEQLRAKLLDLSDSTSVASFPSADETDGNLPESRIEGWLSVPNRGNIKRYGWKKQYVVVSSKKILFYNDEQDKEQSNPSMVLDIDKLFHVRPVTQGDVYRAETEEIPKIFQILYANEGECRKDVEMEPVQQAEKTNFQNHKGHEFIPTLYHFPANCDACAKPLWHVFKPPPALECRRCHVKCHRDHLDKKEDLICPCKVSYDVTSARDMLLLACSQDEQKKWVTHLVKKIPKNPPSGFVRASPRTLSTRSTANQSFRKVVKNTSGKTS

## Nc1ncc(-c2cc([C@H]3[C@@H]4CN(C5COC5)C[C@@H]43)n(CC3CC3)n2)cc1C(F)(F)F
[1]
  inhibition: -7.4%
[2]
  inhibition: -8.1%
[3]
  inhibition: 3.5%
[4]
  inhibition: 0.5%
[5]
  inhibition: 4.6%
[6]
  inhibition: 22.2%
[7]
  inhibition: 2.4%
[8]
  inhibition: 25.6%
[9]
  Activity: > 50%
[10]
  Activity: > 50%
[11]
  inhibition: -1.1%
[12]
  inhibition: -7.7%
[13]
  inhibition: 14.1%
[14]
  inhibition: 1.9%
[15]
  inhibition: 13.8%
[16]
  inhibition: -3.6%
[17]
  inhibition: 11.1%
[18]
  Activity: > 50%
[19]
  inhibition: 6.3%
[20]
  inhibition: -0.3%
[21]
  inhibition: 7.8%
[22]
  Activity: > 50%
[23]
  inhibition: 4.2%
[24]
  inhibition: 11.9%
[25]
  inhibition: 0.3%
[26]
  inhibition: 11.7%
[27]
  inhibition: 6.3%

## CC(C)n1nc(-c2cnc(N)c(OC(F)(F)F)c2)cc1[C@H]1[C@@H]2CN(C3COC3)C[C@@H]21
[1]
  inhibition: 8.8%
[2]
  inhibition: -1.3%
[3]
  inhibition: 1.5%
[4]
  inhibition: -2.3%
[5]
  inhibition: 13.7%
[6]
  inhibition: 25.1%
[7]
  inhibition: 16%
[8]
  inhibition: 4.7%
[9]
  Activity: > 50%
[10]
  Activity: > 50%
[11]
  inhibition: -2%
[12]
  inhibition: -9.5%
[13]
  inhibition: 16.8%
[14]
  inhibition: 7.2%
[15]
  inhibition: 9.3%
[16]
  inhibition: 5.9%
[17]
  inhibition: 7.1%
[18]
  Activity: > 50%
[19]
  inhibition: 1.2%
[20]
  inhibition: 3.1%
[21]
  inhibition: 7.8%
[22]
  Activity: > 50%
[23]
  inhibition: 8.6%
[24]
  inhibition: 16.6%
[25]
  inhibition: 7.7%
[26]
  inhibition: 19.6%
[27]
  inhibition: 5.2%
